17 compounds from ChEMBL document CHEMBL2029291, “Synthesis and structure-activity relationships of new quinolone-type molecules against Trypanosoma brucei” (J Med Chem, 2012) can be followed below.

Series [1] relates to Trypanosoma brucei brucei. The series is described as follows: Antitrypanosomal activity against Trypanosoma brucei brucei TC221 […] after 72 hrs by alamar blue assay. The conditions noted are these: TC221, 72 h. The series is classed as functional, organism-based. Summed up:
(§1)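 Trypomastigote T. b. brucei TC 221 grown in Baltz medium, seeded at 10⁴ per mL and exposed to graded compound concentrations (dissolved in DMSO or 0.1 M NaOH). Incubated at 37 °C, 5% CO₂ for 72 h, with a reading also taken at 48 h. AlamarBlue absorbance read at 550/630 nm. IC50 by linear interpolation; duplicate tests, mean and SD.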
(In general: Alamar Blue is a resazurin reagent that responds to reducing activity.)

In series [2] the test system is Trypanosoma brucei brucei. The series is described as follows: Antitrypanosomal activity against Trypanosoma brucei brucei TC221 […] after 48 hrs by alamar blue assay. It is filed as functional, organism-based. The conditions noted are these: TC221, 48 h. The gist of the method:
as §1

Series [3] is described as follows: Cytotoxicity against mouse J774.1 cells after 48 hrs by alamar blue assay. It is filed as cell-based. The following applies: J774.1, 48 h. Summed up:
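J774.1 macrophages kept in complete Click RPMI, detached by scraping, PBS-washed, suspended at 2 × 10⁶ cells/mL and plated in phenol-red-free RPMI with or without compound. AlamarBlue added and absorbance read 24 and 48 h later. Compound-free wells taken as 100% growth. Effects of cell density, incubation time and DMSO level were controlled. Tested in duplicate.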

Series [4] is described as follows: Selectivity index, ratio of IC50 for mouse J774.1 cells to IC50 for Trypanosoma brucei brucei TC221. It is filed as toxicity. The following applies: read-out: Ratio IC50.
The nature of series [5]: Lipophilicity, log P of the compound by RP-HPLC analysis. The series is classed as physicochemical. The gist of the method: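 LogP by RP-HPLC on a C18 Inertsil ODS-2 column. Mobile phase was methanol/10 mM phosphate buffer pH 7.4 (70:30) at 1.5 mL/min. Samples were at 4 μg/mL, detected at 254.4 nm, and run in duplicate. Capacity ratio was calculated as k′ = (tr − to)/to.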

In series [6] the test system is Trypanosoma brucei rhodesiense. The series is described as follows: Antitrypanosomal activity against Trypanosoma brucei rhodesiense STIB900 […] after 48 hrs by alamar blue assay. The series is classed as functional, organism-based.
Series [7] is described as follows: Selectivity index, ratio of IC50 for mouse J774.1 cells to IC50 for Trypanosoma brucei rhodesiense STIB900. The series is classed as toxicity. The following applies: read-out: Ratio IC50. Summed up: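 Selectivity index is the J774.1 IC50 divided by the trypanosome IC50. J774.1 macrophages were kept in complete Click RPMI, washed, and plated in phenol red-free RPMI with compound. AlamarBlue was added and plates were read 24 and 48 h later. Absorbance without compound was set as 100% growth.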

The nature of series [8]: Chemical stability of the compound in 35% cremophore RH40, 45% capmul MCM C8, 10% triethylcitrate and 10% ethanol after 24 hrs. The series is classed as physicochemical. Summed up: (§2)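 Oral preconcentrate of Cremophor RH40 (35%), Capmul MCM C8 (45%), triethylcitrate (10%) and ethanol (10%) was tested for dissolving compound at 10 mg/mL. Stability of the emulsion formed in aqueous solution was observed over time.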

Series [9] can be described thus: Aqueous solubility of the compound in 10% Tween 80. It is filed as physicochemical. The following applies: buffer. The gist of the method:
(§3)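 Water solubility was assessed after adding 10% Tween 80 or 10% Cremophor RH40 to the compound.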

A short description of series [10]: Aqueous solubility of the compound in 10% Cremophore RH40. The following applies: buffer. It is filed as physicochemical. The gist of the method: as §3
The nature of series [11]: Aqueous solubility of the compound in 35% cremophore RH40, 45% capmul MCM C8, 10% triethylcitrate and 10% ethanol. It is filed as physicochemical. The following applies: buffer. Summed up:
as §2

Series [12] has as its system Trypanosoma brucei rhodesiense. The series is described as follows: Antitrypanosomal activity against Trypanosoma brucei rhodesiense STIB900 infected in NMRI mouse at 50 mg/kg, po administered on day 3 to 6 post infection measured every second day up to 6 days post infection. It is filed as functional, organism-based. The arrangement: dose 50 mg/kg. The gist of the method: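 Acute mouse model with T. b. rhodesiense STIB900-infected NMRI mice. Compound was given orally as a 1:1 aqueous dilution of a 10 mg/mL preconcentrate (Cremophor RH40 35%, Capmul MCM C8 45%, triethylcitrate 10%, ethanol 10%). An untreated control group was included. Parasitemia was checked every second day to day 6, and survival was recorded. Aparasitemic survivors at 60 days were counted as cured.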

For series [13], the system named is Trypanosoma brucei. The series is described as follows: Antitrypanosomal activity in topoisomerase 2-knockout BSF Trypanosoma brucei assessed as assessed as shrinkage of kinetoplast over time at IC50 concentration after 72 hrs by […]. The series is classed as functional, organism-based. Summed up:
(§4)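 RNAi against mitochondrial topoisomerase II in the BSF mitochondrion marker line. A 500 bp topoII fragment in p2T7-177 was transfected by nucleofection, with puromycin selection at 0.3 μg/mL. RNAi was induced with 1 μg/mL tetracycline. Knockdown was confirmed by Northern blot at 24 h, with tubulin as reference. Growth and DAPI-stained kinetoplast loss were followed over time.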

Series [14] deals with Trypanosoma brucei. As to the kind of experiment: Antitrypanosomal activity in topoisomerase 2-knockout BSF Trypanosoma brucei assessed as assessed as shrinkage of kinetoplast over time at IC50 concentration after 48 hrs by […]. The series is classed as functional, organism-based. The gist of the method: as §4
Series [15] concerns Trypanosoma brucei brucei. The series is described as follows: Cell cycle arrest in GFP-labeled Trypanosoma brucei brucei assessed as increase in segregated 1K1N cell population at IC50 concentration after 42 hrs by DAPI staining-based fluorescence microscopic analysis.

The source made the active and inactive calls. No cut-off for these calls is given here. A value given as a limit tells only on which side of the number the result lay.

Take `CCCCn1cc(C(=O)NCc2ccccc2)c(=O)c2cc(F)c(N3CCC(C(N)=O)CC3)cc21`: the IC50 in series [1] was determined as 1.98 µM; in [2], 1.09 µM; in series [3] it was 47 µM. In [4], the selectivity ratio worked out at 43.1. In series [5] (read-out: logP), the lipophilicity (logP) worked out at 2.4.

For the compound `NC(=O)C1CCN(c2cc3c(cc2F)c(=O)c(C(=O)NCc2ccccc2)cn3C2CC2)CC1`, the IC50 in series [1] was 1.91 µM; in series [2], 1.07 µM; in series [3] it was 51.2 µM. The selectivity ratio in series [4] is 47.9. Also, the logP in series [5] (read-out: logP) is 2.4.

For the compound `CCCCn1cc(C(=O)NCc2ccc([N+](=O)[O-])cc2)c(=O)c2cc(F)c(N3CCC(C(N)=O)CC3)cc21`, the values for the 50% inhibitory concentration (IC50) in series [1], in [2] and in [3] were 0.58 µM, 0.54 µM and greater than 100 µM, respectively. Also, in series [4], the selectivity ratio is greater than 185. Further, in series [5] (read-out: logP), the log partition coefficient (logP) was 2.4.

For the compound `CCCCn1cc(C(=O)NCc2ccccc2)c(=O)c2cc(F)c(N3CCOCC3)cc21`, the concentration for half-maximal inhibition (IC50) stood at 0.05 µM in series [1], 0.047 µM in [2], 0.009 µM in series [6] and 57 µM in [3]. Further, the selectivity ratio in series [4] was 1140; in [7], 6330. The compound further gave a logP in [5] of 2.4. The Stability entry in series [8] is “Stable”. Also, the solubility result in series [9] is “Insoluble”; in series [10], “Insoluble”; in [11], “soluble”. Further, in [12], the outcome was inactive. Further, the outcome (with Trypanosoma brucei [13]; in the series on Trypanosoma brucei [14]; in [15]) was Active.

`CCCCn1cc(C(=O)NCc2ccccc2)c(=O)c2cc(F)c(N(C)C)cc21`: the IC50 in series [1] was 0.92 µM; in series [2], 0.68 µM; in series [3], greater than 100 µM. For the same compound, the selectivity ratio in series [4] is greater than 147. The log partition coefficient (logP) in series [5] (read-out: logP) turned out to be 2.4.

`CCCCn1cc(C(=O)NCc2ccco2)c(=O)c2cc(F)c(N3CCC(C(N)=O)CC3)cc21`: the half-maximal inhibitory concentration (IC50) in [1] stood at 1.84 µM; in [2], 1.03 µM; in [3], 41.4 µM. Moreover, the selectivity ratio in [4] is 40.2. Besides, in series [5] (read-out: logP), the logP amounted to 2.4.

Take `CCCn1cc(C(=O)NCc2ccco2)c(=O)c2cc(F)c(N3CCC(C(N)=O)CC3)cc21`: the IC50 in [1] amounted to 4.84 µM; in [2], 4.6 µM; in series [3] it was 56.9 µM. In [4], the selectivity ratio came to 12.4.

Take `O=C(O)c1cn(C2CC2)c2cc(N3CCNCC3)c(F)cc2c1=O`: the outcome in series [15] was Active.

For `CCn1cc(C(=O)NCc2ccc(OC)cc2)c(=O)c2ccc(C(F)(F)F)cc21`, the IC50 in series [1] was 6.37 µM; in series [2], 7.31 µM; in series [3], greater than 100 µM. Moreover, the selectivity ratio in series [4] is greater than 13.7.

For `CCCCn1cc(C(=O)NCc2ccccc2)c(=O)c2cc(F)c(N(C)Cc3ccccc3)cc21`, the IC50 in series [1] turned out to be 10.8 µM; in series [2] it was 5.4 µM; in series [3], 86 µM. In addition, in series [4], the selectivity ratio amounted to 15.9.

For `NC(=O)C1CCN(c2cc3c(cc2F)c(=O)c(C(=O)NCc2ccco2)cn3C2CC2)CC1`, the half-maximal inhibitory concentration (IC50) was 12.1 µM in series [1], 8.89 µM in series [2] and greater than 100 µM in series [3]. The selectivity ratio in series [4] was greater than 11.2.

With `CCCCn1cc(C(=O)NCc2ccc(OC)cc2)c(=O)c2cc(F)c(N3CCC(C(N)=O)CC3)cc21`, the concentration for half-maximal inhibition (IC50) in series [1] is 1.45 µM; in series [2], 0.78 µM; in [3], 40.8 µM. Also, the selectivity ratio in series [4] was found to be 52.3. For the same compound, the log partition coefficient (logP) in series [5] (read-out: logP) came out at 2.4. Further, the outcome (with Trypanosoma brucei [13]; in the series on Trypanosoma brucei [14]; in series [15]) was Active.

`CCCCn1cc(C(=O)NCc2ccccc2)c(=O)c2cc(F)c(N3CCCCC3)cc21`: the concentration for half-maximal inhibition (IC50) in [1] stood at 1.04 µM; in series [2], 0.67 µM; in series [3], 47.8 µM. Moreover, the selectivity ratio in series [4] was 71.3. Moreover, the log partition coefficient (logP) in [5] (read-out: logP) was determined as 2.4.

Turning to `CCCn1cc(C(=O)NCc2ccccc2)c(=O)c2cc(F)c(N3CCC(C(N)=O)CC3)cc21`, the IC50 was 1.25 µM in [1], 0.75 µM in series [2] and 43.7 µM in [3]. In addition, the selectivity ratio in [4] amounted to 58.3. The logP in series [5] (read-out: logP) was found to be 2.4.

On to `CCCCn1cc(C(=O)O)c(=O)c2cc(F)c(N3CCCCC3)cc21`, for which the IC50 in [1] was found to be 18.1 µM; in [2], 14.6 µM; in series [3], 93 µM. In addition, in series [4], the selectivity ratio was determined as 6.39.

`CCCn1cc(C(=O)NCc2ccc(OC)cc2)c(=O)c2cc(F)c(N3CCC(C(N)=O)CC3)cc21`: the IC50 was 3.12 µM in series [1], 2.28 µM in series [2] and 41.4 µM in series [3]. Moreover, the selectivity ratio in [4] was 18.2.

For `CCCCn1cc(C(=O)O)c(=O)c2cc(F)c(Cl)cc21`, the IC50 in series [1] is greater than 40 µM; in series [2], greater than 40 µM; in [3] it was greater than 100 µM. In [4], the selectivity ratio is greater than 2.5.

Broadly, the IC50 is the concentration at which inhibition is half-maximal. A lower IC50 goes with inhibition by little substance. A word on the logP: it is the decadic logarithm of the partition coefficient of the neutral form, usually between octanol and water.
